# According to ChEMBL document CHEMBL2384950, “2-(3-Fluoro-4-methylsulfonylaminophenyl)propanamides as potent TRPV1 antagonists: structure activity relationships of the 2-oxy pyridine C-region” (Eur J Med Chem, 2013):
# What was measured:
# [1] = target: T1, Transient receptor potential cation channel subfamily V member 1 (Homo sapiens, UniProt Q8NER1); experiment: Antagonist activity at human TRPV1 expressed in CHOK1 cells assessed as inhibition of pH 6 to 6.3-induced activity by FLIPR assay; format: cell-based, CHO-K1
# [2] = target: T1, Transient receptor potential cation channel subfamily V member 1; experiment: Antagonist activity at human TRPV1 expressed in CHOK1 cells assessed as inhibition of capsaicin-induced activity by FLIPR assay; format: cell-based, CHO-K1
# [3] = target: T1, Transient receptor potential cation channel subfamily V member 1; experiment: Antagonist activity at human TRPV1 expressed in CHOK1 cells assessed as inhibition of N-arachidonoyldopamine-induced activity after 5 mins by FLIPR assay; format: cell-based, CHO-K1
# [4] = target: T1, Transient receptor potential cation channel subfamily V member 1; experiment: Antagonist activity at human TRPV1 expressed in CHOK1 cells assessed as inhibition of heat 45 degC-induced activity after 5 mins by FLIPR assay; format: cell-based, CHO-K1
# [5] = test system: Mus musculus; experiment: Analgesic activity in NMRI mouse assessed as inhibition of formalin-induced nociceptive response at 0.3 mg/kg, po mesaured for 21 to 24 mins relative to control; format: functional
# How it was run: (§1)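 Oral dosing in mice, randomized dose and vehicle groups, 10 animals per group, vehicle control each study. 20 μl 1% formalin in 0.9% NaCl injected subcutaneously into dorsal right hind paw. Time spent licking and biting the injected paw counted 21–24 min post-formalin. Reported as % inhibition (mean ± SEM) versus vehicle; Kruskal–Wallis test.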
# [6] = test system: Mus musculus; experiment: Analgesic activity in NMRI mouse assessed as inhibition of formalin-induced nociceptive response at 0.1 mg/kg, po mesaured for 21 to 24 mins relative to control; format: functional; how it was run: as §1
# T1 sequence (Q8NER1 whole entry): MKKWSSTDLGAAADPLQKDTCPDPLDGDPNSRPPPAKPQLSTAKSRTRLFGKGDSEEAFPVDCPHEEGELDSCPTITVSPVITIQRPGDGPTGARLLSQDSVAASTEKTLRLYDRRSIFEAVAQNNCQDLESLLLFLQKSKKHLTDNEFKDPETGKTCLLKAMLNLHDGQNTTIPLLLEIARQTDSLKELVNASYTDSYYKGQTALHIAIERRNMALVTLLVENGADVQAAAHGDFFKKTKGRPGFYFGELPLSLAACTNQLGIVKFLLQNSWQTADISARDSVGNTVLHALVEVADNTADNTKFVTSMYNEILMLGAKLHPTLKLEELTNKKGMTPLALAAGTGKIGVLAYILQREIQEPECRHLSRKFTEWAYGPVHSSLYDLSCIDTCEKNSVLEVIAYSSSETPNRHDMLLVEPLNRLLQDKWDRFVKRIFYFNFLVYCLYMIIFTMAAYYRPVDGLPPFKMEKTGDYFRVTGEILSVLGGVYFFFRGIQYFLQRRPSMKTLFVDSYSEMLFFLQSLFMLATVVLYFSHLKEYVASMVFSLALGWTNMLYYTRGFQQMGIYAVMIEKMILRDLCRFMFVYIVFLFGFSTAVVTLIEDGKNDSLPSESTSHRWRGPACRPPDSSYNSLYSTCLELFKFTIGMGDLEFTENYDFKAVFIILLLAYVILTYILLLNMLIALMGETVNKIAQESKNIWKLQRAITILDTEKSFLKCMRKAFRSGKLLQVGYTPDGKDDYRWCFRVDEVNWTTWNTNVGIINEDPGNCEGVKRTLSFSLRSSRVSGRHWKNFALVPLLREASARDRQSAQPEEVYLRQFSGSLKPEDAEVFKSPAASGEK
Compound,IC50 [1],Ki [2],also measured
CC(C(=O)NCc1ccc(C(C)(C)C)cc1)c1ccc(NS(C)(=O)=O)c(F)c1 (stereo not given),1990 nM,44.5 nM,
CC1CCN(c2nc(C(F)(F)F)ccc2CNC(=O)C(C)c2ccc(NS(C)(=O)=O)c(F)c2)CC1 (stereo not given),,,Ki [3]: 0.23 nM; IC50 [4]: 4.5 nM
CC(C(=O)NCc1ccc(C(F)(F)F)nc1OCCC1CCCCN1C(=O)OC(C)(C)C)c1ccc(NS(C)(=O)=O)c(F)c1 (stereo not given),16.6 nM,0.3 nM,
CC(C(=O)NCc1ccc(C(F)(F)F)nc1OCc1ccccc1)c1ccc(NS(C)(=O)=O)c(F)c1 (stereo not given),,,inhibition in vivo at 0.3 mg/kg [5]: 54.1%; inhibition in vivo at 0.1 mg/kg [6]: 41.8%; Ki [3]: 0.001 nM; IC50 [4]: 52.3 nM
CC(C(=O)NCc1ccc(C(F)(F)F)nc1OCCc1ccccc1)c1ccc(NS(C)(=O)=O)c(F)c1 (stereo not given),27.6 nM,0.5 nM,
COc1ccc(COc2nc(C(F)(F)F)ccc2CNC(=O)C(C)c2ccc(NS(C)(=O)=O)c(F)c2)cc1 (stereo not given),653 nM,2.6 nM,
CC(C(=O)NCc1ccc(C(F)(F)F)nc1OCc1cccc(F)c1)c1ccc(NS(C)(=O)=O)c(F)c1 (stereo not given),69 nM,0.8 nM,
CC(C(=O)NCc1ccc(C(F)(F)F)nc1OCc1cccc(Cl)c1)c1ccc(NS(C)(=O)=O)c(F)c1 (stereo not given),95 nM,4.9 nM,
CC(C(=O)NCc1ccc(C(F)(F)F)nc1OCc1cc(F)cc(F)c1)c1ccc(NS(C)(=O)=O)c(F)c1 (stereo not given),93 nM,1 nM,
CC(C(=O)NCc1ccc(C(F)(F)F)nc1OCc1cc(Cl)cc(Cl)c1)c1ccc(NS(C)(=O)=O)c(F)c1 (stereo not given),114 nM,2.6 nM,
CC1CC(C)CC(Oc2nc(C(F)(F)F)ccc2CNC(=O)C(C)c2ccc(NS(C)(=O)=O)c(F)c2)C1 (stereo not given),174 nM,,
CC(C(=O)NCc1ccc(C(F)(F)F)nc1OC1CCNCC1)c1ccc(NS(C)(=O)=O)c(F)c1 (stereo not given),> 10000 nM,,
CC(C(=O)NCc1ccc(C(F)(F)F)nc1OC[C@@H]1C[C@H]1C)c1ccc(NS(C)(=O)=O)c(F)c1 (stereo not given in full),5.1 nM,0.3 nM,
CC(C(=O)NCc1ccc(C(F)(F)F)nc1OCC1CCNCC1)c1ccc(NS(C)(=O)=O)c(F)c1 (stereo not given),> 10000 nM,,
COCCOc1nc(C(F)(F)F)ccc1CNC(=O)C(C)c1ccc(NS(C)(=O)=O)c(F)c1 (stereo not given),,49 nM,
CCOCCOc1nc(C(F)(F)F)ccc1CNC(=O)C(C)c1ccc(NS(C)(=O)=O)c(F)c1 (stereo not given),,50 nM,
CC(C)COc1nc(C(F)(F)F)ccc1CNC(=O)C(C)c1ccc(NS(C)(=O)=O)c(F)c1 (stereo not given),,,inhibition in vivo at 0.3 mg/kg [5]: 60.8%; inhibition in vivo at 0.1 mg/kg [6]: 63.4%; Ki [3]: 0.29 nM; IC50 [4]: 67.5 nM
CCC(CC)Oc1nc(C(F)(F)F)ccc1CNC(=O)C(C)c1ccc(NS(C)(=O)=O)c(F)c1 (stereo not given),> 10000 nM,,
CCCCC(CCC)Oc1nc(C(F)(F)F)ccc1CNC(=O)C(C)c1ccc(NS(C)(=O)=O)c(F)c1 (stereo not given),,0.5 nM,
